Measured values reported in ChEMBL document CHEMBL4428053, “Application of a Parallel Synthetic Strategy in the Discovery of Biaryl Acyl Sulfonamides as Efficient and Selective NaV1.7 Inhibitors” (J Med Chem, 2016).
Values after ≈ are worked out from the molar mass of the structure shown. Active and inactive are the calls of the source. The rule behind the calls is not given here.

Assays:
[1] = molecular target: T1, Sodium channel protein type 9 subunit alpha (Homo sapiens, UniProt Q15858); assay: Inhibition of human Nav1.7 at 20% inactivated state expressed in HEK293 cells at -140 mV holding potential followed by channel inactivation by manual whole cell patch clamp electrophysiology assay; type: cell-based
T1 sequence (Q15858 whole entry): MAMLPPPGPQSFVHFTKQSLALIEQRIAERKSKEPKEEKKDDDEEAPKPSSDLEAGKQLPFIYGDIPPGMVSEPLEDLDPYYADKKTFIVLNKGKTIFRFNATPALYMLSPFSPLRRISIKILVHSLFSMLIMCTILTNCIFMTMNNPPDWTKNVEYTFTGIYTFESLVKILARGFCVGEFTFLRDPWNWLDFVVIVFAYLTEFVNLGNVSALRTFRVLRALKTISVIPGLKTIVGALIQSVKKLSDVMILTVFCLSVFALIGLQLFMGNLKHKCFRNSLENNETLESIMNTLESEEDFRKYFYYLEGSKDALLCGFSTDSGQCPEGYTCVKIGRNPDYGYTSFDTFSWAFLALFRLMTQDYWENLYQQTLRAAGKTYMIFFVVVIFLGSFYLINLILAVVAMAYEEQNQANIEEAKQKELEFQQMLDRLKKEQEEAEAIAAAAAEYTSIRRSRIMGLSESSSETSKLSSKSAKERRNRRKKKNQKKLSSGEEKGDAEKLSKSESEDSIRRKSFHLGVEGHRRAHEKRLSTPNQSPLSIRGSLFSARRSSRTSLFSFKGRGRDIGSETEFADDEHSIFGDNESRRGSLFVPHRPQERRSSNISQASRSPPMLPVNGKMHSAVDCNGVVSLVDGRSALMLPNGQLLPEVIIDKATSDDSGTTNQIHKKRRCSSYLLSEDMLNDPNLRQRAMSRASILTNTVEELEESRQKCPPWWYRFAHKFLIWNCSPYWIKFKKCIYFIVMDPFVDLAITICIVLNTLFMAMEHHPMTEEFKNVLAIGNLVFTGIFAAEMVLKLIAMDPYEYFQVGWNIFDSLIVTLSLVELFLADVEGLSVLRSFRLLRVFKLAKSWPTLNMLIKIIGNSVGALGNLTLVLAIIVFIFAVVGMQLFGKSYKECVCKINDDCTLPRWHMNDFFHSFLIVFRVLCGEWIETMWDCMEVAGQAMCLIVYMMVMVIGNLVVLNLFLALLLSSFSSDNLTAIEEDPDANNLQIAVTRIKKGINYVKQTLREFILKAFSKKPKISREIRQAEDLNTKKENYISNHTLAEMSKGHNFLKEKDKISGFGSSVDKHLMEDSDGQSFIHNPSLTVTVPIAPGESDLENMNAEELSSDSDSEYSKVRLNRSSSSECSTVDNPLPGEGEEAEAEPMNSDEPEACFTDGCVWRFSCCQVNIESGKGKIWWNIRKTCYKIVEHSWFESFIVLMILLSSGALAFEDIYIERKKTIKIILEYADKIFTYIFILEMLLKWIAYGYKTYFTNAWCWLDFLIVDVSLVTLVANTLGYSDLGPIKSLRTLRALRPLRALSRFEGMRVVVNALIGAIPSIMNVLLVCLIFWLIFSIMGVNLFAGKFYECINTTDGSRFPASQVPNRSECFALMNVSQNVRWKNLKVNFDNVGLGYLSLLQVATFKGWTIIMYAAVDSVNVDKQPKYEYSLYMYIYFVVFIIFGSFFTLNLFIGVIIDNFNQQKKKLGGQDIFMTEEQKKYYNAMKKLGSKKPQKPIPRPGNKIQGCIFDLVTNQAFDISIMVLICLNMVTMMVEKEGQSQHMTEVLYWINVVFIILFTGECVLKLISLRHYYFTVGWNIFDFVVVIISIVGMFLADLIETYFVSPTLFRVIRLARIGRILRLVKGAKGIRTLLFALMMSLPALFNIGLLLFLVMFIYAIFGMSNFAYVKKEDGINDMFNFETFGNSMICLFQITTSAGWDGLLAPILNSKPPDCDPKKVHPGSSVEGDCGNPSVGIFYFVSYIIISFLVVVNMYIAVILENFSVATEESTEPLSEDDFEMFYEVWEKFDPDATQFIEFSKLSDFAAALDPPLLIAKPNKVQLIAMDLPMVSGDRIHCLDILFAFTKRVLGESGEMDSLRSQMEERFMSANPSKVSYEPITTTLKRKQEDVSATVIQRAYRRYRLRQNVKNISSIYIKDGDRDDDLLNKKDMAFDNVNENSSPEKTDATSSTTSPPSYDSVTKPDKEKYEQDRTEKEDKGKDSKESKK
Method in brief: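 Tested on channels about 20% inactivated.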

[2] = Apparent passive permeability in MDCK cells at 5 uM after 120 mins by LC/MS/MS analysis; type: ADME, cell-based, Canis lupus familiaris; settings: dog
Cytochrome P450 2D6 [3] = molecular target: T2, Cytochrome P450 2D6 (Homo sapiens, UniProt P10635)
T2 sequence (P10635 whole entry): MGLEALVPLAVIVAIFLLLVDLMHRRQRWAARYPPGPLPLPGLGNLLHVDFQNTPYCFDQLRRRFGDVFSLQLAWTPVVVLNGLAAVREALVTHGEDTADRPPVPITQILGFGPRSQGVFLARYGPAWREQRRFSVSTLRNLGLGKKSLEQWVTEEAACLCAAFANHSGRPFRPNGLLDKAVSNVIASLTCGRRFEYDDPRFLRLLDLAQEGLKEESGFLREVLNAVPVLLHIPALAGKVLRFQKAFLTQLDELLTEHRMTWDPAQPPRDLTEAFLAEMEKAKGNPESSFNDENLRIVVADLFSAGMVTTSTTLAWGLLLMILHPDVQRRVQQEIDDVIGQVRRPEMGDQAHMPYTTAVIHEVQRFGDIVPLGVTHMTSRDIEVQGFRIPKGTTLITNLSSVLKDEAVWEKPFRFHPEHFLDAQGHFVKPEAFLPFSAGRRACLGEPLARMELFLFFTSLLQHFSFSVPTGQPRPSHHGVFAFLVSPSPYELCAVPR

Cytochrome P450 3A4 [4] = molecular target: T3, Cytochrome P450 3A4 (Homo sapiens, UniProt P08684)
T3 sequence (P08684 whole entry): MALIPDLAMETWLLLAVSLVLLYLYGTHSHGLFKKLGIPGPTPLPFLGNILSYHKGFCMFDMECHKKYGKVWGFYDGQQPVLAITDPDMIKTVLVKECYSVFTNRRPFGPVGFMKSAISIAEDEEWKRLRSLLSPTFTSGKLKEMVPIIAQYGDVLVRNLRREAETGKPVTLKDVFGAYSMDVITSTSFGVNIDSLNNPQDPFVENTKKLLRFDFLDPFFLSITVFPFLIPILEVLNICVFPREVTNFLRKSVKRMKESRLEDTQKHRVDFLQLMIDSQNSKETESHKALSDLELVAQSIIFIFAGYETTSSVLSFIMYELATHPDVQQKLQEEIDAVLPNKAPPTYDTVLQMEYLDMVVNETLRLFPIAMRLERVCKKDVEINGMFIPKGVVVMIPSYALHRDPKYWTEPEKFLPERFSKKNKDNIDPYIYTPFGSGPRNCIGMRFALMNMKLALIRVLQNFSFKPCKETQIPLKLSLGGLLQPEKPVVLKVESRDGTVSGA

physchem = settings: PBS, pH 7.4
[5] = molecular target: Sodium channel protein type 8 subunit alpha (Homo sapiens, UniProt Q9UQD0); assay: Inhibition of human Nav1.6 expressed in HEK293 cells assessed as reduction in peak inward current by manual whole cell patch clamp electrophysiology assay; type: cell-based
[6] = molecular target: T1, Sodium channel protein type 9 subunit alpha; assay: Inhibition of human Nav1.7 expressed in HEK293 cells assessed as use-dependent block at pulse 26 by ionworks quattro electrophysiology assay; type: cell-based
[7] = Unbound plasma concentration in C57BL/6 mouse model of histamine-induced scratching at 300 mg/kg, po administered 4 hrs prior to histamine challenge; type: ADME, organism-based; settings: in vivo
Method in brief: (§1)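 Mice were dosed orally with vehicle, diphenhydramine (30 mg/kg, n = 8) or test article at 30 (n = 9), 100 (n = 10) or 300 (n = 10) mg/kg; vehicle n = 12. All groups received histamine intradermally. Total scratch bouts were counted, with unbound plasma concentration reported per dose. Statistics: one-way ANOVA with Dunnett's test versus vehicle.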

Mus musculus [8] = assay: In vivo inhibition of Nav1.7 in C57BL/6 mouse assessed as unbound plasma concentration required to reduce histamine-induced scratching bouts at 100 mg/kg, po administered 4 hrs prior to histamine challenge measured for 15 mins; type: functional, organism-based; method in brief: as §1
Cytochrome P450 3A4 [9] = molecular target: T3, Cytochrome P450 3A4; remark: listed apart in the source
in vitro = settings: rat, liver microsomes
[10] = molecular target: T1, Sodium channel protein type 9 subunit alpha; assay: Displacement of [3H]-6,6-fused heteroaryl-sulfonamide derivative from human Nav1.7 expressed in HEK293 cell membranes preincubated for 30 mins followed by radioligand addition measured after 1 hr by scintillation counting analysis
[11] = molecular target: T1, Sodium channel protein type 9 subunit alpha; assay: Inhibition of human Nav1.7 expressed in HEK293 cells assessed as reduction in peak inward current by manual whole cell patch clamp electrophysiology assay; type: cell-based
[12] = Half life in Harlan rat at 1 mg/kg, iv by LC-MS/MS analysis; type: ADME, organism-based; settings: in vivo
Method in brief: (§2)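 Male fed rats. The IV dose was given in 100% DMSO. The oral dose was given in 1% Tween 80, 2% HPMC, 97% water/NaOH (pH 8.5).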

[13] = molecular target: T4, Nuclear receptor subfamily 1 group I member 2 (Homo sapiens, UniProt O75469); assay: Induction of human PXR at 10 uM; type: ADME
T4 sequence (O75469 whole entry): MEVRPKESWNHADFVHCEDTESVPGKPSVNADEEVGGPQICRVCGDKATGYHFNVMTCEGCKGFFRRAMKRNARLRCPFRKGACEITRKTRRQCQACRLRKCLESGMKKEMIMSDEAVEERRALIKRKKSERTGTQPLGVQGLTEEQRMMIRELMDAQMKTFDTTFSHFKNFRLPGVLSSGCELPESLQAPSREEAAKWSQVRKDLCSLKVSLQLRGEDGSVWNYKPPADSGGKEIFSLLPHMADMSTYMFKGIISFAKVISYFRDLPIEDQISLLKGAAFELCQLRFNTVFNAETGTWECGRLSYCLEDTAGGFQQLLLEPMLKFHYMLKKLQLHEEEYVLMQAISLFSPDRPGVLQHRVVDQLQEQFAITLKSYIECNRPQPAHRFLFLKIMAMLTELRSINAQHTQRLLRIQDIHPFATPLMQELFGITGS

[14] = Clearance in Harlan rat at 1 mg/kg, iv by LC-MS/MS analysis; type: ADME, organism-based; settings: in vivo; method in brief: as §2
[15] = AUC (infinity) in Harlan rat at 1 mg/kg, iv by LC-MS/MS analysis; type: ADME, organism-based; set-up: dose 1 mg/kg, route intravenous, time infinity; settings: in vivo; method in brief: as §2
[16] = Toxicity in naive C57BL/6 mouse assessed as effect on basic locomotor movement at 300 mg/kg, po measured after 4 hrs for 60 mins by open field test; type: organism-based; settings: in vivo
Method in brief: (§3)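 Naive mice were dosed orally with vehicle or test article at 30, 100 or 300 mg/kg (n = 10 per group). Total basic movement in an open-field arena was recorded after dosing, and unbound plasma concentration was reported per dose.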

[17] = Free plasma concentration in naive C57BL/6 mouse assessed as effect on basic locomotor movement at 100 mg/kg, po measured after 4 hrs for 60 mins by open field test; type: ADME, organism-based; settings: in vivo; method in brief: as §3
[18] = molecular target: Sodium channel protein type 4 subunit alpha (Homo sapiens, UniProt P35499); assay: Inhibition of human Nav1.4 expressed in HEK293 cells assessed as reduction in peak inward current by manual whole cell patch clamp electrophysiology assay; type: cell-based
[19] = Volume of distribution in Harlan rat at 1 mg/kg, iv by LC-MS/MS analysis; type: ADME, organism-based; settings: in vivo; method in brief: as §2
[20] = molecular target: Sodium channel protein type 2 subunit alpha (Homo sapiens, UniProt Q99250); assay: Inhibition of human Nav1.2 expressed in CHO cells assessed as reduction in peak inward current by manual whole cell patch clamp electrophysiology assay; type: cell-based
Mus musculus [21] = assay: In vivo inhibition of Nav1.7 in C57BL/6 mouse assessed as reduction in histamine-induced scratching bouts at 30 mg/kg, po administered 4 hrs prior to histamine challenge measured for 15 mins; type: functional, organism-based; method in brief: as §1
[22] = molecular target: Sodium channel protein type 9 subunit alpha (Mus musculus, UniProt Q62205); assay: Inhibition of mouse Nav1.7 expressed in HEK293 cells incubated for 3 to 5 mins at -125 mV holding potential by electrophysiology assay; type: cell-based
[23] = molecular target: T1, Sodium channel protein type 9 subunit alpha; assay: Inhibition of human Nav1.7 expressed in HEK293 cells assessed as tonic block at pulse 1 by ionworks quattro electrophysiology assay; type: cell-based
[24] = Plasma protein binding in Harlan rat at 1 mg/kg, iv by LC-MS/MS analysis; type: ADME, organism-based; settings: read-out: PPB (converted)
[25] = Toxicity in C57BL/6 mouse assessed as reduction in locomotor activity at 30 mg/kg, po for 4 hrs by open field test; settings: in vivo
Cytochrome P450 2D6 [26] = molecular target: T2, Cytochrome P450 2D6; remark: listed apart in the source
[27] = Protein binding in mouse plasma at 5 uM after 45 mins by LC-MS/MS analysis; type: ADME, cell-free; settings: read-out: PPB (converted)
[28] = molecular target: Sodium channel protein type 10 subunit alpha (Homo sapiens, UniProt Q9Y5Y9); assay: Inhibition of human Nav1.8 expressed in CHO cells assessed as reduction in peak inward current by manual whole cell patch clamp electrophysiology assay; type: cell-based
Chain of Sodium channel protein type 10 subunit alpha (Q9Y5Y9 whole entry): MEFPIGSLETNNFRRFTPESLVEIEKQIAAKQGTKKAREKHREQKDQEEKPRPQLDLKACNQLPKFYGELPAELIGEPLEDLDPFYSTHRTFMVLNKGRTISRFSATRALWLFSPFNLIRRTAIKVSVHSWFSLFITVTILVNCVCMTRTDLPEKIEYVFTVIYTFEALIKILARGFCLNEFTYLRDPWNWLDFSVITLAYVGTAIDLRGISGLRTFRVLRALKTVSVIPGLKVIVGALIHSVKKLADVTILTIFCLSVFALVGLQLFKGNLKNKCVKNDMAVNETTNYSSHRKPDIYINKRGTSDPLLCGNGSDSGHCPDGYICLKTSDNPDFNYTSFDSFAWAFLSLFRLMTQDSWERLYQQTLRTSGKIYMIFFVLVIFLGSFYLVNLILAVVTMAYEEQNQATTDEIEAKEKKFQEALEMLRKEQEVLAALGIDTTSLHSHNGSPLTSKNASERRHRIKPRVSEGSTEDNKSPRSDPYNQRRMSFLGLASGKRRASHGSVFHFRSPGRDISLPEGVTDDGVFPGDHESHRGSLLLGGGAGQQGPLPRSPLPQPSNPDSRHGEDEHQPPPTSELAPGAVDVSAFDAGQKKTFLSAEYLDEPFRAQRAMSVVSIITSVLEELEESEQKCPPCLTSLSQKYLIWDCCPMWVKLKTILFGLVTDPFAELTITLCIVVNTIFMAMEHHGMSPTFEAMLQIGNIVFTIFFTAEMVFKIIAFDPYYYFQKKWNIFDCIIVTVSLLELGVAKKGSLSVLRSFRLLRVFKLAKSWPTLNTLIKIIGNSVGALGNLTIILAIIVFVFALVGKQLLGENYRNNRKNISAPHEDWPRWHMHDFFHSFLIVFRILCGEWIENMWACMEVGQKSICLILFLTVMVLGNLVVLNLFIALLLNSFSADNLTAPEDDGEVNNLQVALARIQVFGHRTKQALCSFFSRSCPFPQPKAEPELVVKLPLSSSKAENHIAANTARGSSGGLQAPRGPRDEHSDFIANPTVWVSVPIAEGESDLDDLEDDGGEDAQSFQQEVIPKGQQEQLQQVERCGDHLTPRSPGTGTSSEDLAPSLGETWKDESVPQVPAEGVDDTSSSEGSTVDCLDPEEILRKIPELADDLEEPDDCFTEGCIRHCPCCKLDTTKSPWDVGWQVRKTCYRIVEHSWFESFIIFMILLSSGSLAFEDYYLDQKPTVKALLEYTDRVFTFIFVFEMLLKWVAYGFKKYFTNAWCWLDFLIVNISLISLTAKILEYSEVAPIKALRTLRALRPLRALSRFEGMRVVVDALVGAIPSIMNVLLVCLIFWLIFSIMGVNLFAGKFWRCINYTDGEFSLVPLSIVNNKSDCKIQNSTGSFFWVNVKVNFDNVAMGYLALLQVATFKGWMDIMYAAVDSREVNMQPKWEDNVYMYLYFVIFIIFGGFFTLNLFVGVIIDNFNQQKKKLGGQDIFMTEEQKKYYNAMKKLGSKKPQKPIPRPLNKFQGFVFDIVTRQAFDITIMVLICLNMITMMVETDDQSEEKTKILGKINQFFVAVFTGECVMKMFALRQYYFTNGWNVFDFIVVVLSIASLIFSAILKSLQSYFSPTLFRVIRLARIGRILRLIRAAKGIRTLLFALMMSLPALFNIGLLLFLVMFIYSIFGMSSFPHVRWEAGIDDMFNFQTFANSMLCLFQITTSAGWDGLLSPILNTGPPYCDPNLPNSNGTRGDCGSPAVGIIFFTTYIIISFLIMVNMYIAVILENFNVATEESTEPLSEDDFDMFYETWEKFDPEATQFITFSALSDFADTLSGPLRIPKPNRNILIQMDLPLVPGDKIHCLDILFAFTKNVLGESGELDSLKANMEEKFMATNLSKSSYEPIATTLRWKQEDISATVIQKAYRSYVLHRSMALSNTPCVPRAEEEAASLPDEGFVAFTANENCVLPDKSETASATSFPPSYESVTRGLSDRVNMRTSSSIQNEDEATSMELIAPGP

Mus musculus [29] = assay: In vivo inhibition of Nav1.7 in C57BL/6 mouse assessed as reduction in histamine-induced scratching bouts at 300 mg/kg, po administered 4 hrs prior to histamine challenge measured for 15 mins; type: functional; settings: C57BL/6, po; method in brief: as §1

COc1cc(C(=O)NS(C)(=O)=O)c(F)cc1-c1cnc(Oc2cc(F)ccc2F)c(Cl)c1
IC50 [1]: 51 nM | Papp at 2 h, 5 µM [2]: 22.4 ×10⁻⁶ cm/s | IC50 (Cytochrome P450 2D6 [3]): > 50000 nM | IC50 (Cytochrome P450 3A4 [4]): > 50000 nM | solubility thermodynamic at 24 h (physchem): 398 µM (≈ 194 µg/mL) | IC50 [5]: 9400 nM | IC50 [6]: 42 nM | Cp(f) [7]: 4.16 µM | Activity (Mus musculus [8]): inactive | IC50 (Cytochrome P450 3A4 [9]): > 50000 nM | microsomal CLint at 1 µM (in vitro): < 14 µL/min/mg | IC50 [10]: 17 nM | IC50 [11]: 51 nM | half-life [12]: 1.84 h | Activity [13]: 3% | clearance [14]: 6.5 mL/min/kg | AUC(0-inf) [15]: 5.4 µM·h | Activity [16]: Non-Toxic | Cp(f) [17]: 2.39 µM | IC50 [18]: 1100 nM | Vd [19]: 0.93 L/kg | IC50 [20]: 9800 nM | inhibition (Mus musculus [21]): inactive | IC50 [22]: 115 nM | IC50 [23]: 44 nM | fraction unbound [24]: 0.004 | Activity [25]: Non-Toxic | IC50 (Cytochrome P450 2D6 [26]): > 50000 nM | fraction unbound at 0.75 h, 5 µM [27]: 0.014 | IC50 [28]: 15600 nM | inhibition in vivo at 300 mg/kg (Mus musculus [29]): 75%
